Measurements taken from ChEMBL document CHEMBL3244363, “Studies on biologically active halogenated compounds. 1. Synthesis and central nervous system depressant activity of 2-(fluoromethyl)-3-aryl-4(3H)-quinazolinone derivatives” (J Med Chem, 1979).
Calls of active or inactive are those of the source. No cut-off for these calls is given here.

Assays:
Mus musculus [1] = assay: Induction of CNS depressant activity in ip dosed ddk mouse after 30 mins by rotating rod test; type: functional; details: Central nervous system, 0.5 h
Outline: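 Compound was given ip to groups of six mice as a suspension in CMC solution. At 30 min each mouse was set on a rotating rod (3.5 cm diameter, 14 rpm) for 1 min. ED50 was estimated from the number of mice falling off the rod twice during the test.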

[2] = Acute toxicity in ip dosed ddk mouse assessed as lethality after 72 hrs; type: organism-based; details: in vivo
Mus musculus [3] = assay: Induction of CNS depressant activity in ip dosed ddk mouse assessed as protection against pentylenetetrazole-induced tonic extensive convulsions administered 30 mins prior to pentylenetetrazole challenge; type: functional; details: Central nervous system
Outline: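 In groups of six mice, compound was injected ip as a suspension in CMC solution. Pentylenetetrazole 125 mg/kg was given sc 30 min later. ED50 was estimated from the number of mice protected against death from tonic extensive convulsions within 1 h of the convulsant.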

Mus musculus [4] = assay: Induction of CNS depressant activity in ip dosed ddk mouse assessed as protection against maximal electroshock-induced tonic hind limb extensor seizures administered 30 mins prior to electroshock challenge; type: functional; details: Central nervous system
Outline: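 Six mice per group were dosed ip with compound suspended in CMC solution. After 30 min, a 25 mA alternating current was delivered through corneal electrodes for 0.15 s. ED50 was estimated from the number of mice protected against the tonic hind limb extensor component.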

Mus musculus [5] = assay: Induction of CNS depressant activity in ip dosed ddk mouse assessed as loss of righting reflex activity over 20 secs; type: functional; details: Central nervous system
Outline: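 Groups of six mice received compound ip as a suspension in CMC solution. Each mouse was laid on its back at 15, 30, 60, 90 and 120 min. The reflex was scored as lost if the animal stayed supine over 20 s. ED50 was estimated from the number of mice losing the reflex.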

Mus musculus [6] = assay: Induction of CNS depressant activity in ip dosed ddk mouse assessed as excitation incidence during loss of righting reflex activity over 20 secs; type: functional, organism-based; details: Central nervous system

SMILES: Cc1ccccc1-n1c(CF)nc2ccccc2c1=O
- ED50 (Mus musculus [1]): 35.1 mg/kg
- LD50 at 72 h [2]: 710 mg/kg
- ED50 (Mus musculus [3]): 26.6 mg/kg
- ED50 (Mus musculus [4]): 25.2 mg/kg
- ED50 (Mus musculus [5]): 19.9 mg/kg

SMILES: Cc1ccccc1-n1c(CF)nc2ccc(Cl)cc2c1=O
- ED50 (Mus musculus [1]): > 150 mg/kg
- MTD at 72 h [2]: ≥ 300 mg/kg
- ED50 (Mus musculus [3]): > 150 mg/kg
- ED50 (Mus musculus [4]): > 150 mg/kg
- ED50 (Mus musculus [5]): > 150 mg/kg

SMILES: Cc1cc(Cl)ccc1-n1c(CF)nc2ccccc2c1=O
- LD50 at 72 h [2]: 432 mg/kg
- Activity (Mus musculus [6]): Active
- ED50 (Mus musculus [3]): 16.3 mg/kg
- ED50 (Mus musculus [4]): 14.1 mg/kg
- ED50 (Mus musculus [5]): 18.7 mg/kg

SMILES: Cc1ccccc1-n1c(CF)nc2cccc(Cl)c2c1=O
- ED50 (Mus musculus [1]): 37.6 mg/kg
- MTD at 72 h [2]: ≥ 300 mg/kg
- ED50 (Mus musculus [3]): 34.9 mg/kg
- ED50 (Mus musculus [4]): 40.3 mg/kg
- ED50 (Mus musculus [5]): 95.7 mg/kg

SMILES: Cc1ccccc1-n1c(CF)nc2ccc(N)cc2c1=O [AFLOQUALONE]
- ED50 (Mus musculus [1]): 15.6 mg/kg
- LD50 at 72 h [2]: 315 mg/kg
- ED50 (Mus musculus [3]): 5.4 mg/kg
- ED50 (Mus musculus [4]): 13.3 mg/kg
- ED50 (Mus musculus [5]): 35.1 mg/kg

SMILES: O=c1c2ccccc2nc(CF)n1-c1ccc(Cl)cc1Cl
- MTD at 72 h [2]: 100 mg/kg
- Activity (Mus musculus [6]): Active
- ED50 (Mus musculus [3]): 16.3 mg/kg
- ED50 (Mus musculus [4]): 8.1 mg/kg
- ED50 (Mus musculus [5]): 18.7 mg/kg

SMILES: Cc1c(Cl)cccc1-n1c(CF)nc2ccccc2c1=O
- ED50 (Mus musculus [1]): 15 mg/kg
- LD50 at 72 h [2]: 1560 mg/kg
- ED50 (Mus musculus [3]): 16.1 mg/kg
- ED50 (Mus musculus [4]): 15 mg/kg
- ED50 (Mus musculus [5]): 18.4 mg/kg

SMILES: Cc1cc(Cl)ccc1-n1c(CF)nc2cccc(Cl)c2c1=O
- ED50 (Mus musculus [1]): > 150 mg/kg
- MTD at 72 h [2]: ≥ 300 mg/kg
- ED50 (Mus musculus [3]): 88.4 mg/kg
- ED50 (Mus musculus [4]): > 150 mg/kg
- ED50 (Mus musculus [5]): > 150 mg/kg

SMILES: Cc1ccccc1-n1c(C)nc2ccc(N)cc2c1=O
- ED50 (Mus musculus [1]): 27.9 mg/kg
- ED50 (Mus musculus [3]): 8.1 mg/kg
- ED50 (Mus musculus [4]): 25.4 mg/kg
- ED50 (Mus musculus [5]): 28.1 mg/kg

SMILES: Cc1ccccc1-n1c(CF)nc2ccc([N+](=O)[O-])cc2c1=O
- ED50 (Mus musculus [1]): > 150 mg/kg
- MTD at 72 h [2]: ≥ 300 mg/kg
- ED50 (Mus musculus [3]): > 150 mg/kg
- ED50 (Mus musculus [4]): > 150 mg/kg
- ED50 (Mus musculus [5]): > 150 mg/kg

SMILES: CC(=O)Nc1ccc2nc(CF)n(-c3ccccc3C)c(=O)c2c1
- ED50 (Mus musculus [1]): > 150 mg/kg
- MTD at 72 h [2]: ≥ 300 mg/kg
- ED50 (Mus musculus [3]): 75.2 mg/kg
- ED50 (Mus musculus [4]): > 150 mg/kg
- ED50 (Mus musculus [5]): > 150 mg/kg

SMILES: Cc1ccccc1-n1c(C)nc2ccccc2c1=O [METHAQUALONE]
- ED50 (Mus musculus [1]): 33.7 mg/kg
- LD50 at 72 h [2]: 542 mg/kg
- ED50 (Mus musculus [3]): 36.7 mg/kg
- ED50 (Mus musculus [4]): 35.2 mg/kg
- ED50 (Mus musculus [5]): 31.6 mg/kg

SMILES: O=c1c2ccccc2nc(CF)n1-c1ccccc1
- ED50 (Mus musculus [1]): 98 mg/kg
- MTD at 72 h [2]: ≥ 300 mg/kg
- ED50 (Mus musculus [3]): 95.3 mg/kg
- ED50 (Mus musculus [4]): 116 mg/kg
- ED50 (Mus musculus [5]): 130 mg/kg
